Data from ChEMBL document CHEMBL3580547, “Novel Pyrazole Derivatives Effectively Inhibit Osteoclastogenesis, a Potential Target for Treating Osteoporosis” (J Med Chem, 2015).
Active and inactive are the calls of the source. No cut-off for these calls is given here.

Tests used:
[1] = cells; details: Rattus norvegicus, Sprague-Dawley, Osteoclast, 120 h, read-out: INH
[2] = tested on: RAW264.7; assay: Inhibition of osteoclast formation in mouse RAW264.7 cells; assay type: functional, cell-based
[3] = tested on: Mus musculus; assay: Antiosteoporosis activity in ovariectomized ICR mouse assessed as inhibition of ovariectomy-induced reduction of trabecular bone number at 10 mg/kg, sc administered for 5 days/week for 30 days measured on day 30 by microcomputed tomographic analysis; assay type: functional, organism-based; details: Trabecula
Summary of the method: (§1)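 Female ICR mice (12 weeks old) were bilaterally ovariectomized or sham-operated. Starting 2 days post-surgery, they were dosed s.c. at 10 mg/kg, 5 days/week, or given vehicle for 30 days. Tibiae were fixed in 4% paraformaldehyde and scanned by μCT. BV/TV, Tb.N and Tb.Th were quantified 0.5−1.5 mm distal to the proximal growth plate.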

[4] = tested on: Mus musculus; assay: Antiosteoporosis activity in ovariectomized ICR mouse assessed as inhibition of ovariectomy-induced reduction of trabecular bone volume relative to tissue volume at 10 mg/kg, sc administered for 5 days/week for 30 days measured on day 30 by microcomputed tomographic analysis; assay type: functional, organism-based; details: Trabecula
Summary of the method: as §1

[5] = tested on: Osteoclast; assay: Antiosteoclastogenic activity in Sprague-Dawley rat bone marrow-derived preosteoclasts assessed as inhibition of RANKL/M-CSF-induced osteoclast formation treated on day 3 post RANKL/M-CSF induction measured over day 3 to day 5 by TRAP staining; assay type: functional, cell-based
Summary of the method: (§2)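 Rat bone-marrow preosteoclasts were cultured with RANKL 50 ng/mL and M-CSF 20 ng/mL. Compound (10 μM) was added during defined day windows, with days 3−5 taken as the late phase. Osteoclasts were scored by TRAP staining as TRAP-positive cells with ≥3 nuclei (N = 3).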

[6] = Cytotoxicity against cranium-derived preosteoblasts (unknown origin) assessed as effect on cell viability after 24 hrs by MTT assay; assay type: cell-based; details: osteoblast
Summary of the method: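 Osteoblasts were plated for 24 h, then exposed to compound for another 24 h. Viability was measured by MTT at 0.5 mg/mL in α-MEM for 60 min at 37 °C, with DMSO solubilisation and absorbance at 550 nm.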

[7] = tested on: Mus musculus; assay: Antiosteoporosis activity in ovariectomized ICR mouse assessed as inhibition of ovariectomy-induced osteocalcin level in serum at 10 mg/kg, sc administered for 5 days/week for 30 days measured on day 30 by enzyme immunoassay; assay type: functional, organism-based
Summary of the method: (§3)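 Twelve-week-old female ICR mice were bilaterally ovariectomized under isoflurane, with sham-operated controls. From 2 days after surgery, mice received s.c. compound or vehicle 5 days/week for 30 days. On day 30, serum was prepared by centrifugation at 1500g for 15 min. CTx was measured with a RatLaps EIA (N = 8) and osteocalcin with a Rat-MID osteocalcin EIA (N = 9).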

[8] = tested on: Mus musculus; assay: Antiosteoporosis activity in ovariectomized ICR mouse assessed as inhibition of ovariectomy-induced reduction of trabecular bone number at 10 mg/kg, sc administered for 5 days/week for 30 days measured on day 30 by Hematoxylin and eosin staining; assay type: functional, organism-based; details: Trabecula
Summary of the method: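 Ovariectomized or sham-operated female ICR mice were dosed s.c. at 10 mg/kg, 5 days/week, for 30 days. Tibiae taken on day 30 were fixed in 4% paraformaldehyde at 4 °C for 48 h and decalcified in 10% Na2EDTA at 4 °C for 14 days. They were then paraffin-embedded, cut longitudinally at 4 μm and stained with hematoxylin−eosin.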

[9] = tested on: Mus musculus; assay: Antiosteoporosis activity in ovariectomized ICR mouse assessed as inhibition of ovariectomy-induced C-terminal telopeptides of type-1 collagen level in serum at 10 mg/kg, sc administered for 5 days/week for 30 days measured on day 30 by enzyme immunoassay; assay type: functional, organism-based
Summary of the method: as §3

[10] = target: Transcription factor p65 (Mus musculus) (UniProt Q04207); assay: Inhibition of RANKL-induced P65 phosphorylation in mouse RAW264.7 cells at 10 uM preincubated for 2 hrs followed by RANKL induction measured over 60 mins by Western blot analysis; assay type: cell-based
Sequence of Transcription factor p65 (Mus musculus) (Q04207 whole entry): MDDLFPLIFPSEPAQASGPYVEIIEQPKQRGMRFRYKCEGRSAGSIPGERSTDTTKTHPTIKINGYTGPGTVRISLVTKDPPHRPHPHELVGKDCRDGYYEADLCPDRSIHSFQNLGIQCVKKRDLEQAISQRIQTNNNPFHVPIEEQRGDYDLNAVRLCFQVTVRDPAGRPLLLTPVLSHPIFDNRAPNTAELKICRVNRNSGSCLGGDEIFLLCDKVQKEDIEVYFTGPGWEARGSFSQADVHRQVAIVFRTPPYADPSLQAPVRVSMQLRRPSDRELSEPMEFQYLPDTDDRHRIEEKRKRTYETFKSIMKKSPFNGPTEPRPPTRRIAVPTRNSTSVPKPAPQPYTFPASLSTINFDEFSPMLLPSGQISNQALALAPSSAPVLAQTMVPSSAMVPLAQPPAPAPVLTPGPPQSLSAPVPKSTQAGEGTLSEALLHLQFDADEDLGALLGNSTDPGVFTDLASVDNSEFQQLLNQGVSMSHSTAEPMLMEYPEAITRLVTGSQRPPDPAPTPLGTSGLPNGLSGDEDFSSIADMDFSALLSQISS
Summary of the method: (§4)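 Confluent RAW264.7 cells were pretreated with compound (10 μM) for 2 h, then stimulated with RANKL 50 ng/mL for various times. Lysates (30 μg protein per lane) were run on 10% SDS gels and transferred to PVDF. Blots were probed overnight at 4 °C with antibodies to phospho- and total IKKα/β and p65, with actin as control, followed by HRP secondary antibodies.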

[11] = Cytotoxicity against Sprague-Dawley rat bone marrow-derived preosteoclasts assessed as cell viability at 10 uM incubated for 5 days measured on day 8 by MTT assay in presence of M-CSF; assay type: cell-based; details: osteoclast, 120 h
Summary of the method: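 Nonadherent bone-marrow preosteoclasts were seeded at 10⁶ cells/well with M-CSF 20 ng/mL for 3 days, then treated with compound for another 5 days. After washing, cells were given MTT at 0.5 mg/mL in α-MEM for 60 min at 37 °C. Formazan was dissolved in DMSO and absorbance read at 550 nm.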

[12] = tested on: Osteoclast; assay: Antiresorptive activity in RANKL/M-CSF-stimulated Sprague-Dawley rat bone marrow-derived preosteoclasts assessed as inhibition of osteoclast resorption area at 10 uM treated for 3 days post 5 days RANKL/M-CSF stimulation measured on day 8 by inverted microscopic analysis; assay type: functional
Summary of the method: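 Rat bone-marrow preosteoclasts were seeded at 10⁶ cells/well on resorbable assay plates with RANKL 50 ng/mL and M-CSF 20 ng/mL for 5 days. Both factors were then removed and compound was added for another 3 days. Cells were stripped with 1 N NaOH, and resorbed areas were photographed under an inverted microscope and quantified by image analysis.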

[13] = target: T1, Tumor necrosis factor ligand superfamily member 11 (Mus musculus) (UniProt O35235); assay: Antiosteoclastogenic activity in ICR mouse bone marrow-derived preosteoclasts assessed as inhibition of RANKL/M-CSF-induced osteoclast formation at 10 uM after 5 days by TRAP staining; assay type: functional, cell-based
T1 sequence (whole entry): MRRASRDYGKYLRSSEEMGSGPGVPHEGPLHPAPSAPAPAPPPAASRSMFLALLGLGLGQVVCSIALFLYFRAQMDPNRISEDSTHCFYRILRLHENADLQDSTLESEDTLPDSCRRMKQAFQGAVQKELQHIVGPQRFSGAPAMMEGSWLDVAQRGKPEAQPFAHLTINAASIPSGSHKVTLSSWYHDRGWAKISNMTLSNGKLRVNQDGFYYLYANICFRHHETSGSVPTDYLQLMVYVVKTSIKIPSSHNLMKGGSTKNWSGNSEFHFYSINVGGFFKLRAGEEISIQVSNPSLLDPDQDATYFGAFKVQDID
Summary of the method: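 They were plated at 10⁶ cells/well with RANKL (50 ng/mL), M-CSF (20 ng/mL) and compound for 5 days. Cells were fixed in 4% paraformaldehyde and TRAP-stained for 1 h at 37 °C. TRAP-positive cells with ≥3 nuclei were counted as osteoclasts.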

[14] = target: T1, Tumor necrosis factor ligand superfamily member 11 (Mus musculus); assay: Inhibition of RANKL-induced IKK phosphorylation in mouse RAW264.7 cells at 10 uM preincubated for 2 hrs followed by RANKL induction measured over 60 mins by Western blot analysis; assay type: cell-based
Summary of the method: as §4

[15] = Cytotoxicity against cranium-derived preosteoblasts (unknown origin) assessed as inhibition of bone mineralized nodule formation after 2 weeks by alizarin red staining assay in presence of beta-glycerophosphate and L-ascorbic acid; assay type: cell-based; details: osteoblast, 336 h
Summary of the method: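 Cranium-derived preosteoblasts were grown in α-MEM with 10% FBS. Mineralisation was induced with 10 mM β-glycerophosphate and 50 μg/mL L-ascorbic acid, with or without compound, for 2 weeks. Cells were fixed in ice-cold 75% ethanol for 30 min and stained with 40 mM alizarin red (pH 4.2). Stain was quantified at 550 nm against a standard curve.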

[16] = tested on: Osteoclast; assay: Effect on osteoclast formation from RANKL/M-CSF-stimulated Sprague-Dawley rat bone marrow-derived preosteoclasts at 10 uM treated for 3 days post 5 days RANKL/M-CSF stimulation measured on day 8 by inverted microscopic analysis relative to control; assay type: functional, cell-based
[17] = tested on: Osteoclast; assay: Antiosteoclastogenic activity in Sprague-Dawley rat bone marrow-derived preosteoclasts assessed as inhibition of RANKL/M-CSF-induced osteoclast formation treated on day 1 measured over day 1 to day 3 by TRAP staining; assay type: functional, cell-based
Summary of the method: as §2

[18] = tested on: Mus musculus; assay: Antiosteoporosis activity in ovariectomized ICR mouse assessed as inhibition of ovariectomy-induced reduction of trabecular thickness at 10 mg/kg, sc administered for 5 days/week for 30 days measured on day 30 by microcomputed tomographic analysis; assay type: functional, organism-based; details: Trabecula
Summary of the method: as §1

[19] = tested on: Osteoclast; details: Rattus norvegicus, Sprague-Dawley, 10 uM

## OCCc1ccc(-c2nn(Cc3ccccc3)c3ccccc23)o1
[1]
  inhibition at 10 µM: 20%

## CN(C)CCOC(=O)c1ccc(-c2nn(Cc3ccccc3)c3ccccc23)o1
[2]
  inhibition: Active
[3]
  inhibition: Active
[4]
  inhibition: Active
[5]
  inhibition: Dose-dependent effect
[1]
  inhibition at 10 µM: > 90%
[6]
  Activity: Non-toxic
[7]
  inhibition: Active
[8]
  inhibition: Active
[9]
  inhibition: Active
[10]
  inhibition: Active
[11]
  Activity: Non-toxic
[12]
  inhibition at 10 µM: > 75%
[13]
  inhibition: Active
[14]
  inhibition: Active
[15]
  Activity: Non-toxic
[16]
  Activity: inactive
[17]
  inhibition: Dose-dependent effect
[18]
  inhibition: Active

## CC(=O)c1ccc(-c2nn(Cc3ccccc3)c3ccccc23)o1
[1]
  inhibition at 10 µM: 20%

## O=C(O)c1ccc(-c2nn(Cc3ccccc3)c3ccccc23)o1
[1]
  inhibition at 10 µM: 20%

## CC(C)(C)C(=O)OCc1ccc(-c2nn(Cc3ccccc3)c3ccccc23)o1
[1]
  inhibition at 10 µM: 20%

## NCCCC(O)(P(=O)(O)O)P(=O)(O)O
[19]
  inhibition: Active

## CC(=O)OCc1ccc(-c2nn(Cc3ccccc3)c3ccccc23)o1
[1]
  inhibition at 10 µM: 20%

## CON(C)C(=O)c1ccc(-c2nn(Cc3ccccc3)c3ccccc23)o1
[1]
  inhibition at 10 µM: 20%
